# Results reported in ChEMBL document CHEMBL3603777, “Carbon nanotubes supported tyrosinase in the synthesis of lipophilic hydroxytyrosol and dihydrocaffeoyl catechols with antiviral activity against DNA and RNA viruses” (Bioorg Med Chem, 2015).
# Activity calls are given as the source filed them. The calls are words filed in the database; no cut-off is given here.
# Key:
# [1] = tested on: Human poliovirus 1 strain Sabin; assay: Antiviral activity against Poliovirus type 1 Sabin VR-1562 infected in African green monkey Vero cells assessed as inhibition of virus-induced plaque formation/cytopathogenicity; assay type: functional; details: Enterovirus C, VR-1562, Vero; read-out: ID50 (the source's name)
# Procedure, shortened: (§1)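 Cell monolayers infected at MOI 0.1 and treated with compound at 25 to 200 μg/mL. Compounds dissolved in DMSO, diluted in maintenance medium (DMEM, 2% heat-inactivated FCS), final DMSO at most 0.01%. Acyclovir is the reference. ID50 is the concentration giving 50% reduction of plaque formation or virus-induced cytopathogenicity, from dose–response curves by linear regression. Values are the mean of three separate assays.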
# Coxsackievirus B3 = assay: Antiviral activity against Coxsackie type B3 virus VR-1034 infected in African green monkey Vero cells assessed as inhibition of virus-induced plaque formation/cytopathogenicity; assay type: functional; details: Enterovirus B, VR-1034, Vero; read-out: ID50 (the source's name); procedure, shortened: as §1
# Echovirus E9 = assay: Antiviral activity against Human echovirus type 9 VR-1050 infected in African green monkey Vero cells assessed as inhibition of virus-induced plaque formation/cytopathogenicity; assay type: functional; details: Enterovirus B, VR-1050, Vero; read-out: ID50 (the source's name); procedure, shortened: as §1
# Human alphaherpesvirus 1 [2] = assay: Antiviral activity against Herpes simplex type 1 VR-260 infected in African green monkey Vero cells assessed as inhibition of virus-induced plaque formation/cytopathogenicity; assay type: functional; details: Human alphaherpesvirus 1, VR-260, Vero; read-out: ID50 (the source's name); procedure, shortened: as §1
# Human alphaherpesvirus 2 = assay: Antiviral activity against Herpes simplex type 2 VR-734 infected in African green monkey Vero cells assessed as inhibition of virus-induced plaque formation/cytopathogenicity; assay type: functional; details: Human alphaherpesvirus 2, VR-734, Vero; read-out: ID50 (the source's name); procedure, shortened: as §1
# Human adenovirus 2 = assay: Antiviral activity against Adenovirus type 2 VR-1080 infected in human Hep2 cells assessed as inhibition of virus-induced plaque formation/cytopathogenicity; assay type: functional; details: Human mastadenovirus C, VR-1080, HEp-2; read-out: ID50 (the source's name); procedure, shortened: as §1
# Human adenovirus 5 = assay: Antiviral activity against Adenovirus type 5 VR-1523 infected in human Hep2 cells assessed as inhibition of virus-induced plaque formation/cytopathogenicity; assay type: functional; details: Human mastadenovirus C, VR-1523, HEp-2; read-out: ID50 (the source's name); procedure, shortened: as §1
# Cytomegalovirus = assay: Antiviral activity against Cytomegalovirus VR-538 infected in human HFF1 cells assessed as inhibition of virus-induced plaque formation/cytopathogenicity; assay type: functional; details: Human betaherpesvirus 5, VR-538, HFF-1; read-out: ID50 (the source's name); procedure, shortened: as §1
# [3] = Cytotoxicity against African green monkey Vero cells after 24 hrs by MTT assay; assay type: cell-based; details: chlorocebus sabaeus
# [4] = Cytotoxicity against human Hep2 cells after 24 hrs by MTT assay; assay type: cell-based, HEp-2
# [5] = Cytotoxicity against human HFF1 cells after 24 hrs by MTT assay; assay type: cell-based, HFF-1
# Human alphaherpesvirus 1 [6] = assay: Antiviral activity against Herpes simplex type 1 VR-260 infected in African green monkey Vero cells assessed as inhibition of virus replication at 5 times ID50 treated 1 hr after virus adsorption period measured after 12 hrs by plaque assay; assay type: functional, organism-based
# Procedure, shortened: (§2)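 Confluent Vero monolayers infected with HSV-1 at MOI 0.1, 2 h adsorption at 4 °C for synchronous replication. Inoculum then removed and fresh medium with or without compound added at various times after adsorption. Incubation at 37 °C for 12 h, cultures frozen, virus yield titrated by plaque assay. Mean ± SEM of three separate assays.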
# Human alphaherpesvirus 1 [7] = assay: Antiviral activity against Herpes simplex type 1 VR-260 infected in African green monkey Vero cells assessed as inhibition of virus replication at 5 times ID50 treated 2 hrs after virus adsorption period measured after 12 hrs by plaque assay; assay type: functional, organism-based; procedure, shortened: as §2
# Human alphaherpesvirus 1 [8] = assay: Antiviral activity against Herpes simplex type 1 VR-260 infected in African green monkey Vero cells assessed as reduction of virus yield at 5 times ID50 treated 2 hrs after virus adsorption period measured after 12 hrs by plaque assay; assay type: functional, organism-based; procedure, shortened: as §2
# Human alphaherpesvirus 1 [9] = assay: Inhibition of Herpes simplex type 1 VR-260 adsorption in African green monkey Vero cells assessed as cell-associated viral activity at 5 times ID50 after 120 mins by plaque assay; assay type: functional, organism-based
# Procedure, shortened: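 Infective center assay. HSV-1 (10⁶ PFU/mL) preincubated 60 min at 37 °C with compound, chilled to 4 °C, then added to a Vero suspension (10⁶ cells/mL) precooled ≥1 h at 4 °C. Adsorption for 120 min at 4 °C. Cells washed three times with cold DMEM, serially diluted and plaque assayed for cell-associated virus.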
# Human alphaherpesvirus 1 [10] = assay: Antiviral activity against Herpes simplex type 1 VR-260 infected in African green monkey Vero cells assessed as virucidal activity at 5 times ID50 after 1 hr by plaque assay; assay type: functional, organism-based
# Procedure, shortened: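 HSV-1 suspension (10⁶ PFU/mL) mixed 1:1 by volume with DMEM containing compound at 5× ID50, held 1 h at 37 °C. Residual infectivity measured by plaque assay on Vero cells after diluting below the inhibitory concentration.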
# Human alphaherpesvirus 1 [11] = assay: Antiviral activity against Herpes simplex type 1 VR-260 infected in African green monkey Vero cells assessed as protection of host cells from viral infection […] by plaque assay; assay type: functional, organism-based
SMILES,IC50 [1] [µg/mL],IC50 (Coxsackievirus B3) [µg/mL],IC50 (Echovirus E9) [µg/mL],IC50 (Human alphaherpesvirus 1 [2]) [µg/mL],IC50 (Human alphaherpesvirus 2) [µg/mL],IC50 (Human adenovirus 2) [µg/mL],IC50 (Human adenovirus 5) [µg/mL],IC50 (Cytomegalovirus) [µg/mL],CC50 at 24 h [3] [µg/mL],CC50 at 24 h [4] [µg/mL],CC50 at 24 h [5] [µg/mL],Activity (Human alphaherpesvirus 1 [6]),Activity (Human alphaherpesvirus 1 [7]),Activity (Human alphaherpesvirus 1 [8]),inhibition (Human alphaherpesvirus 1 [9]),Activity (Human alphaherpesvirus 1 [10]),Activity (Human alphaherpesvirus 1 [11])
CC(=O)OCCc1ccc(O)c(O)c1,> 100,50,> 100,20,40,> 50,> 50,> 50,100,50,50,–,–,–,–,–,–
CCCC(=O)OCCc1ccc(O)c(O)c1 [HYDROXYTYROSOL BUTANOATE],> 100,> 100,> 100,> 100,100,> 100,> 100,> 100,100,100,100,–,–,–,–,–,–
CCCCC(=O)OCCc1ccc(O)c(O)c1,> 25,> 25,> 25,25,–,> 25,> 25,> 25,25,25,25,–,–,–,–,–,–
COC(=O)CCc1ccc(O)c(O)c1,> 100,> 100,> 100,> 100,> 100,> 100,> 100,100,100,100,100,–,–,–,–,–,–
CCOC(=O)CCc1ccc(O)c(O)c1,> 75,20,> 75,15,60,> 40,> 40,40,75,40,40,Active,inactive,Active,inactive,inactive,inactive
O=C(O)CCc1ccc(O)c(O)c1 [DIHYDROCAFFEIC ACID],> 200,> 200,> 200,> 200,–,> 200,> 200,> 200,> 200,> 200,> 200,–,–,–,–,–,–
CCCOC(=O)CCc1ccc(O)c(O)c1,> 200,> 200,> 200,> 200,–,> 200,> 200,–,> 200,> 200,–,–,–,–,–,–,–
CCC(=O)OCCc1ccc(O)c(O)c1,> 40,> 40,> 40,20,40,> 40,> 40,> 40,40,40,40,–,–,–,–,–,–
CCCCOC(=O)CCc1ccc(O)c(O)c1,> 200,100,> 200,> 200,> 200,> 200,> 200,25,200,200,100,–,–,–,–,–,–
